Data taken from ChEMBL document CHEMBL5058577, “EUbOPEN Chemogenomics Library 2 (Multiplex)” (2022).

Tested on: HEK-293T
Assay: Multiplex assay against HEK293T
Format: toxicity, cell-based
Settings: human
Outline: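 With compound added, live cells were imaged on a CQ1 microscope at 37°C and 5% CO2; staining with Hoechst33342, BioTracker Green Microtubule Cytoskeleton Dye, MitoTracker Red and Annexin V Alexa Fluor 680 had been done at seeding. The CellPathfinder machine-learning gating scheme split cells into Hoechst high-intensity objects or normal cells, normal cells into healthy, pyknosed or fragmented nuclei, and pyknosed cells into mitotic or apoptotic. The tubulin, mitochondrial-mass and membrane-permeability phenotypes are per cents of healthy-nucleus cells.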

[1] = 12 h, 1 µM, compound concentration 1 uM, replicate 1
[2] = 12 h, 1 µM, compound concentration 1 uM, replicate 2
[3] = 12 h, 10 µM, compound concentration 10 uM, replicate 1
[4] = 12 h, 10 µM, compound concentration 10 uM, replicate 2
[5] = 24 h, 1 µM, compound concentration 1 uM, replicate 1
[6] = 24 h, 1 µM, compound concentration 1 uM, replicate 2
[7] = 24 h, 10 µM, compound concentration 10 uM, replicate 1
[8] = 24 h, 10 µM, compound concentration 10 uM, replicate 2
[9] = 48 h, 1 µM, compound concentration 1 uM, replicate 1
[10] = 48 h, 1 µM, compound concentration 1 uM, replicate 2
[11] = 48 h, 10 µM, compound concentration 10 uM, replicate 1
[12] = 48 h, 10 µM, compound concentration 10 uM, replicate 2

O=C(NCCO)c1cccc(-c2cc(Nc3ccc(OC(F)(F)F)cc3)ncn2)c1
Population Apoptotic (%) [1]: 27%
Population Fragmented Nuclei (%) [1]: 7%
Population Healthy Nuclei (%) [1]: 78%
Population Hoechst High Intensity Objects (%) [1]: 8%
Population Membrane Permeable-Phenotype (%) [1]: 0%
Population Mitochondria Different-Phenotype (%) [1]: 47%
Population Mitotic Cells (%) [1]: 72%
Population Normal (%) [1]: 91%
Population Pyknosed Nuclei (%) [1]: 13%
Population Tubulin-Different-Phenotype (%) [1]: 23%
Total Cell Count [1]: 409
Population Apoptotic (%) [2]: 40%
Population Fragmented Nuclei (%) [2]: 4%
Population Healthy Nuclei (%) [2]: 77%
Population Hoechst High Intensity Objects (%) [2]: 6%
Population Mitochondria Different-Phenotype (%) [2]: 60%
Population Mitotic Cells (%) [2]: 59%
Population Normal (%) [2]: 93%
Population Pyknosed Nuclei (%) [2]: 17%
Population Tubulin-Different-Phenotype (%) [2]: 16%
Total Cell Count [2]: 262
Population Apoptotic (%) [3]: 55%
Population Fragmented Nuclei (%) [3]: 6%
Population Healthy Nuclei (%) [3]: 76%
Population Hoechst High Intensity Objects (%) [3]: 10%
Population Membrane Permeable-Phenotype (%) [3]: 0%
Population Mitochondria Different-Phenotype (%) [3]: 69%
Population Mitotic Cells (%) [3]: 44%
Population Normal (%) [3]: 89%
Population Pyknosed Nuclei (%) [3]: 17%
Population Tubulin-Different-Phenotype (%) [3]: 49%
Total Cell Count [3]: 374
Population Apoptotic (%) [4]: 63%
Population Fragmented Nuclei (%) [4]: 5%
Population Healthy Nuclei (%) [4]: 73%
Population Hoechst High Intensity Objects (%) [4]: 12%
Population Mitochondria Different-Phenotype (%) [4]: 74%
Population Mitotic Cells (%) [4]: 36%
Population Normal (%) [4]: 87%
Population Pyknosed Nuclei (%) [4]: 21%
Population Tubulin-Different-Phenotype (%) [4]: 26%
Total Cell Count [4]: 325
Population Apoptotic (%) [5]: 26%
Population Fragmented Nuclei (%) [5]: 11%
Population Healthy Nuclei (%) [5]: 78%
Population Hoechst High Intensity Objects (%) [5]: 4%
Population Membrane Permeable-Phenotype (%) [5]: 0%
Population Mitochondria Different-Phenotype (%) [5]: 21%
Population Mitotic Cells (%) [5]: 73%
Population Normal (%) [5]: 95%
Population Pyknosed Nuclei (%) [5]: 10%
Population Tubulin-Different-Phenotype (%) [5]: 15%
Total Cell Count [5]: 538
Population Apoptotic (%) [6]: 41%
Population Fragmented Nuclei (%) [6]: 7%
Population Healthy Nuclei (%) [6]: 79%
Population Hoechst High Intensity Objects (%) [6]: 6%
Population Mitochondria Different-Phenotype (%) [6]: 38%
Population Mitotic Cells (%) [6]: 58%
Population Normal (%) [6]: 93%
Population Pyknosed Nuclei (%) [6]: 13%
Population Tubulin-Different-Phenotype (%) [6]: 17%
Total Cell Count [6]: 331
Population Apoptotic (%) [7]: 39%
Population Fragmented Nuclei (%) [7]: 5%
Population Healthy Nuclei (%) [7]: 80%
Population Hoechst High Intensity Objects (%) [7]: 7%
Population Membrane Permeable-Phenotype (%) [7]: 0%
Population Mitochondria Different-Phenotype (%) [7]: 61%
Population Mitotic Cells (%) [7]: 60%
Population Normal (%) [7]: 92%
Population Pyknosed Nuclei (%) [7]: 14%
Population Tubulin-Different-Phenotype (%) [7]: 38%
Total Cell Count [7]: 447
Population Apoptotic (%) [8]: 50%
Population Fragmented Nuclei (%) [8]: 6%
Population Healthy Nuclei (%) [8]: 77%
Population Hoechst High Intensity Objects (%) [8]: 14%
Population Mitochondria Different-Phenotype (%) [8]: 56%
Population Mitotic Cells (%) [8]: 50%
Population Normal (%) [8]: 85%
Population Pyknosed Nuclei (%) [8]: 15%
Population Tubulin-Different-Phenotype (%) [8]: 22%
Total Cell Count [8]: 354
Population Apoptotic (%) [9]: 17%
Population Fragmented Nuclei (%) [9]: 12%
Population Healthy Nuclei (%) [9]: 80%
Population Hoechst High Intensity Objects (%) [9]: 3%
Population Membrane Permeable-Phenotype (%) [9]: 2%
Population Mitochondria Different-Phenotype (%) [9]: 17%
Population Mitotic Cells (%) [9]: 82%
Population Normal (%) [9]: 96%
Population Pyknosed Nuclei (%) [9]: 7%
Population Tubulin-Different-Phenotype (%) [9]: 13%
Total Cell Count [9]: 897
Population Apoptotic (%) [10]: 37%
Population Fragmented Nuclei (%) [10]: 9%
Population Healthy Nuclei (%) [10]: 79%
Population Hoechst High Intensity Objects (%) [10]: 5%
Population Membrane Permeable-Phenotype (%) [10]: 0%
Population Mitochondria Different-Phenotype (%) [10]: 23%
Population Mitotic Cells (%) [10]: 62%
Population Normal (%) [10]: 94%
Population Pyknosed Nuclei (%) [10]: 10%
Population Tubulin-Different-Phenotype (%) [10]: 9%
Total Cell Count [10]: 476
Population Apoptotic (%) [11]: 41%
Population Fragmented Nuclei (%) [11]: 10%
Population Healthy Nuclei (%) [11]: 79%
Population Hoechst High Intensity Objects (%) [11]: 8%
Population Membrane Permeable-Phenotype (%) [11]: 1%
Population Mitochondria Different-Phenotype (%) [11]: 36%
Population Mitotic Cells (%) [11]: 58%
Population Normal (%) [11]: 91%
Population Pyknosed Nuclei (%) [11]: 10%
Population Tubulin-Different-Phenotype (%) [11]: 18%
Total Cell Count [11]: 595
Population Apoptotic (%) [12]: 58%
Population Fragmented Nuclei (%) [12]: 16%
Population Healthy Nuclei (%) [12]: 72%
Population Hoechst High Intensity Objects (%) [12]: 17%
Population Membrane Permeable-Phenotype (%) [12]: 0%
Population Mitotic Cells (%) [12]: 41%
Population Normal (%) [12]: 82%
Population Pyknosed Nuclei (%) [12]: 11%
Population Tubulin-Different-Phenotype (%) [12]: 13%
Total Cell Count [12]: 504

O=C1COc2nccc(-c3ccccc3F)c2CN1Cc1cc(C(F)(F)F)cc(C(F)(F)F)c1
Population Apoptotic (%) [1]: 31%
Population Fragmented Nuclei (%) [1]: 8%
Population Healthy Nuclei (%) [1]: 80%
Population Hoechst High Intensity Objects (%) [1]: 5%
Population Membrane Permeable-Phenotype (%) [1]: 0%
Population Mitochondria Different-Phenotype (%) [1]: 41%
Population Mitotic Cells (%) [1]: 68%
Population Normal (%) [1]: 94%
Population Pyknosed Nuclei (%) [1]: 10%
Population Tubulin-Different-Phenotype (%) [1]: 27%
Total Cell Count [1]: 397
Population Apoptotic (%) [2]: 51%
Population Fragmented Nuclei (%) [2]: 4%
Population Healthy Nuclei (%) [2]: 83%
Population Hoechst High Intensity Objects (%) [2]: 10%
Population Mitochondria Different-Phenotype (%) [2]: 67%
Population Mitotic Cells (%) [2]: 48%
Population Normal (%) [2]: 89%
Population Pyknosed Nuclei (%) [2]: 11%
Population Tubulin-Different-Phenotype (%) [2]: 20%
Total Cell Count [2]: 333
Population Apoptotic (%) [3]: 38%
Population Fragmented Nuclei (%) [3]: 10%
Population Healthy Nuclei (%) [3]: 76%
Population Hoechst High Intensity Objects (%) [3]: 9%
Population Membrane Permeable-Phenotype (%) [3]: 0%
Population Mitochondria Different-Phenotype (%) [3]: 67%
Population Mitotic Cells (%) [3]: 61%
Population Normal (%) [3]: 90%
Population Pyknosed Nuclei (%) [3]: 13%
Population Tubulin-Different-Phenotype (%) [3]: 68%
Total Cell Count [3]: 475
Population Apoptotic (%) [4]: 57%
Population Fragmented Nuclei (%) [4]: 8%
Population Healthy Nuclei (%) [4]: 79%
Population Hoechst High Intensity Objects (%) [4]: 5%
Population Mitochondria Different-Phenotype (%) [4]: 76%
Population Mitotic Cells (%) [4]: 42%
Population Normal (%) [4]: 94%
Population Pyknosed Nuclei (%) [4]: 12%
Population Tubulin-Different-Phenotype (%) [4]: 39%
Total Cell Count [4]: 382
Population Apoptotic (%) [5]: 21%
Population Fragmented Nuclei (%) [5]: 8%
Population Healthy Nuclei (%) [5]: 84%
Population Hoechst High Intensity Objects (%) [5]: 3%
Population Membrane Permeable-Phenotype (%) [5]: 0%
Population Mitochondria Different-Phenotype (%) [5]: 32%
Population Mitotic Cells (%) [5]: 78%
Population Normal (%) [5]: 96%
Population Pyknosed Nuclei (%) [5]: 7%
Population Tubulin-Different-Phenotype (%) [5]: 23%
Total Cell Count [5]: 517
Population Apoptotic (%) [6]: 59%
Population Fragmented Nuclei (%) [6]: 5%
Population Healthy Nuclei (%) [6]: 87%
Population Hoechst High Intensity Objects (%) [6]: 8%
Population Mitochondria Different-Phenotype (%) [6]: 39%
Population Mitotic Cells (%) [6]: 40%
Population Normal (%) [6]: 91%
Population Pyknosed Nuclei (%) [6]: 6%
Population Tubulin-Different-Phenotype (%) [6]: 12%
Total Cell Count [6]: 428
Population Apoptotic (%) [7]: 52%
Population Fragmented Nuclei (%) [7]: 10%
Population Healthy Nuclei (%) [7]: 76%
Population Hoechst High Intensity Objects (%) [7]: 5%
Population Membrane Permeable-Phenotype (%) [7]: 0%
Population Mitochondria Different-Phenotype (%) [7]: 71%
Population Mitotic Cells (%) [7]: 47%
Population Normal (%) [7]: 94%
Population Pyknosed Nuclei (%) [7]: 13%
Population Tubulin-Different-Phenotype (%) [7]: 68%
Total Cell Count [7]: 520
Population Apoptotic (%) [8]: 36%
Population Fragmented Nuclei (%) [8]: 7%
Population Healthy Nuclei (%) [8]: 79%
Population Mitochondria Different-Phenotype (%) [8]: 72%
Population Mitotic Cells (%) [8]: 63%
Population Pyknosed Nuclei (%) [8]: 12%
Population Tubulin-Different-Phenotype (%) [8]: 44%
Total Cell Count [8]: 492
Population Apoptotic (%) [9]: 27%
Population Fragmented Nuclei (%) [9]: 13%
Population Healthy Nuclei (%) [9]: 80%
Population Hoechst High Intensity Objects (%) [9]: 2%
Population Membrane Permeable-Phenotype (%) [9]: 0%
Population Mitochondria Different-Phenotype (%) [9]: 29%
Population Mitotic Cells (%) [9]: 72%
Population Normal (%) [9]: 97%
Population Pyknosed Nuclei (%) [9]: 6%
Population Tubulin-Different-Phenotype (%) [9]: 14%
Total Cell Count [9]: 743
Population Apoptotic (%) [10]: 38%
Population Fragmented Nuclei (%) [10]: 9%
Population Healthy Nuclei (%) [10]: 81%
Population Hoechst High Intensity Objects (%) [10]: 4%
Population Mitochondria Different-Phenotype (%) [10]: 23%
Population Mitotic Cells (%) [10]: 61%
Population Normal (%) [10]: 95%
Population Pyknosed Nuclei (%) [10]: 8%
Population Tubulin-Different-Phenotype (%) [10]: 12%
Total Cell Count [10]: 574
Population Apoptotic (%) [11]: 44%
Population Fragmented Nuclei (%) [11]: 13%
Population Healthy Nuclei (%) [11]: 75%
Population Hoechst High Intensity Objects (%) [11]: 3%
Population Membrane Permeable-Phenotype (%) [11]: 0%
Population Mitochondria Different-Phenotype (%) [11]: 63%
Population Mitotic Cells (%) [11]: 55%
Population Normal (%) [11]: 96%
Population Pyknosed Nuclei (%) [11]: 11%
Population Tubulin-Different-Phenotype (%) [11]: 46%
Total Cell Count [11]: 713
Population Apoptotic (%) [12]: 56%
Population Fragmented Nuclei (%) [12]: 11%
Population Healthy Nuclei (%) [12]: 80%
Population Hoechst High Intensity Objects (%) [12]: 2%
Population Mitochondria Different-Phenotype (%) [12]: 51%
Population Mitotic Cells (%) [12]: 43%
Population Normal (%) [12]: 97%
Population Pyknosed Nuclei (%) [12]: 7%
Population Tubulin-Different-Phenotype (%) [12]: 25%
Total Cell Count [12]: 669
